Laboratory results taken from ChEMBL document CHEMBL1155020, “Trithiocarbonates as a novel class of HDAC inhibitors: SAR studies, isoenzyme selectivity, and pharmacological profiles” (J Med Chem, 2008).
Activity calls are given as the source filed them. No cut-off for these calls is given here.

What was measured:
HeLa [1] = experiment: Cytotoxicity against human HeLa cells at 50 uM after 72 hrs by alamar blue assay; format: functional
Histone deacetylase [2] = experiment: Inhibition of nuclear HDAC isolated from human HeLa cells; format: cell-based
Histone deacetylase 1 [3] = target: T1, Histone deacetylase 1 (Homo sapiens, UniProt Q13547); experiment: Inhibition of recombinant HDAC1 expressed in HEK293 cells; format: cell-based
[4] = target: T2, Protein deacetylase HDAC6 (Homo sapiens, UniProt Q9UBN7); experiment: Inhibition of recombinant HDAC6 expressed in HEK293 cells; format: cell-based
T2 sequence (Q9UBN7 whole entry): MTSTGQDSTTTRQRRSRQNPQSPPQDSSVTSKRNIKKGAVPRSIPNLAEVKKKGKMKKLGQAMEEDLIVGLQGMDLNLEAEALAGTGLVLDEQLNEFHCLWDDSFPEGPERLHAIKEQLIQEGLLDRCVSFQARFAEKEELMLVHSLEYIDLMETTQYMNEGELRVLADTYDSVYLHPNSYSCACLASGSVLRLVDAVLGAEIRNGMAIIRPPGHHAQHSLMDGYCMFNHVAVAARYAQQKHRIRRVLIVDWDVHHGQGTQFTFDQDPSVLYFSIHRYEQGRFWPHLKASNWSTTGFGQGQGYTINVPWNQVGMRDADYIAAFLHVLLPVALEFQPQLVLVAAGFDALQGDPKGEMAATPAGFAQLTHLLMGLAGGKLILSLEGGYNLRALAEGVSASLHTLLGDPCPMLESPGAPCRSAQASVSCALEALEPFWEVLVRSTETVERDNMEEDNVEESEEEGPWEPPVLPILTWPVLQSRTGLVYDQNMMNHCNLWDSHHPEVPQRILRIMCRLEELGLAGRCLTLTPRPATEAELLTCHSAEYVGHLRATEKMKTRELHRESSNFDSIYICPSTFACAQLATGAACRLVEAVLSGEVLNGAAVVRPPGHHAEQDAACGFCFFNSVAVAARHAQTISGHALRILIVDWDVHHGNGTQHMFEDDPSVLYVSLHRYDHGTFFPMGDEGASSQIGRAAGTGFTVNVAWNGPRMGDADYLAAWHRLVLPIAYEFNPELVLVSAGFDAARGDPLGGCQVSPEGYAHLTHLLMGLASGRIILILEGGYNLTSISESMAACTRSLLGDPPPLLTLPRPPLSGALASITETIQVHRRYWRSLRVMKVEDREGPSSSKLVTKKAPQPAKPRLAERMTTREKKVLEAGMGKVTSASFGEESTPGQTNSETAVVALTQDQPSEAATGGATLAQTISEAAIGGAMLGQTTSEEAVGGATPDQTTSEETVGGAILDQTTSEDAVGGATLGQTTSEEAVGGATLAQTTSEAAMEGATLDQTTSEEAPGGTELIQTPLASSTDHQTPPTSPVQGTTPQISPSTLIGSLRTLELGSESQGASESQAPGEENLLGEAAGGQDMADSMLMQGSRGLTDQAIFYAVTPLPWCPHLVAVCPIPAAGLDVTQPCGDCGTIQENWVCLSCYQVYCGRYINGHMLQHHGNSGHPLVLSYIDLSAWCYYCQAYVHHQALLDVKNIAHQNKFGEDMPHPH

HeLa [5] = experiment: Cytotoxicity against human HeLa cells after 72 hrs by alamar blue assay; format: functional, cell-based
Summary of the method: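 HeLa cells were seeded at densities allowing growth through 72 h of compound exposure at 37 °C, 5% CO2. Viability was read by Alamar Blue (resazurin) reduction. Replicate assays were averaged, and IC50 was taken from concentration-effect curves.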

Histone deacetylase [6] = experiment: Inhibition of HDAC in human HeLa cells; format: cell-based
Histone deacetylase [7] = experiment: Inhibition of HDAC in human HeLa cells assessed as induction of histone H3 hyperacetylation after 24 hrs; format: cell-based
[8] = target: T3, Protein deacetylase HDAC6 (Homo sapiens) (UniProt Q9UBN7); experiment: Inhibition of recombinant HDAC6 expressed in HEK293 cells at 32 uM; format: cell-based
T3 sequence (whole entry): T2 sequence (Q9UBN7 whole entry)

[9] = target: T4, Histone deacetylase (Homo sapiens) (UniProt Q13547+O15379+Q9UBN7+Q92769+Q9UQL6+Q8WUI4+Q9BY41+Q96DB2+P56524+Q9UKV0+Q969S8); experiment: Inhibition of HDAC in human HeLa cells at 50 uM; format: cell-based
Summary of the method: (§1)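 HeLa cells were seeded at 5 × 10^3/well, grown for 24 h, and exposed to compound for 3 h. Cell-permeable Boc-K(Ac)-AMC was added for a further 3 h. Lysis/developer buffer containing trypsin and 10 µM TSA followed, with 3 h incubation. AMC fluorescence was read at ex 355/em 460 nm, and % inhibition was given at the stated concentration.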

[10] = target: T4, Histone deacetylase (Homo sapiens); experiment: Inhibition of nuclear HDAC isolated from human HeLa cells at 32 uM; format: cell-free
Histone deacetylase 1 [11] = target: T1, Histone deacetylase 1; experiment: Inhibition of recombinant HDAC1 expressed in HEK293 cells at 32 uM; format: cell-based
[12] = target: T4, Histone deacetylase (Homo sapiens); experiment: Inhibition of nuclear HDAC isolated from human HeLa cells at 30 uM; format: cell-free
Histone deacetylase 1 [13] = target: T1, Histone deacetylase 1; experiment: Inhibition of recombinant HDAC1 expressed in HEK293 cells at 30 uM; format: cell-based
[14] = target: T4, Histone deacetylase (Homo sapiens); experiment: Inhibition of HDAC in human HeLa cells at 32 uM; format: cell-based; summary of the method: as §1
[15] = target: T2, Protein deacetylase HDAC6; experiment: Inhibition of recombinant HDAC6 expressed in HEK293 cells using variable substrate concentration by Lineweaver-Burke plot; format: cell-based
Summary of the method: (§2)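 Inhibitor was used at 1/4, 1/2, 1, 2 and 4 times the IC50-derived concentration. Ki was obtained from Lineweaver-Burk plots, with y-axis intersection indicating substrate competition.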

[16] = target: T3, Protein deacetylase HDAC6 (Homo sapiens); experiment: Inhibition of HDAC6 in human A549 NSCLC cells assessed as induction of alpha-tubulin hyperacetylation at 10 uM after 24 hrs by Western blotting; format: cell-based
Summary of the method: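 A549 NSCLC cells were exposed to compound for 24 h and lysed. Western blots were probed for acetylated α-tubulin and acetylated histone H3 K1-20, then reprobed with histone H3 and α-tubulin antibodies as controls.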

RKO [17] = experiment: Induction of apoptosis in human RKO cells at 10 uM after 24 hrs by flow cytometry
RKO [18] = experiment: Cytotoxicity against arrested non proliferative human RKO cells after 24 hrs; format: functional, cell-based; details: in the assay text read “after 72 hrs” for “after 24 hrs”
Summary of the method: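 Alamar Blue (resazurin) read-out of metabolic activity. RKO p21waf1 transfectant cells were arrested by inducing p21waf1 with 10 µM ponasterone A for 24 h, then seeded at 2 × 10^4 cells/well and treated with compound. IC50 was taken from the concentration-effect curve.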

RKO [19] = experiment: Induction of apoptosis in human RKO cells assessed as accumulation at subG1 phase by flow cytometry; format: functional, cell-based
Summary of the method: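 RKO cells were seeded at 5 × 10^5 per 10 cm dish and grown for 24 h in log phase. They were then exposed to compound at 1 and 10 µM for 24 h. Flow cytometry assigned cells to subG1 (apoptosis), G1 (2N), S and G2/M (4N).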

[20] = target: T4, Histone deacetylase (Homo sapiens); experiment: Inhibition of HDAC in human RKO cells assessed as induction of histone H3 lysine 1 to 20 hyperacetylation at 1 to 10 uM after 24 hrs by Western blotting; format: cell-based
Summary of the method: (§3)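 RKO cells were treated for 24 h with compound at 1, 3 and 10 µM. Lysates were run on SDS-PAGE and Western blots probed for histone H3 S10 phosphorylation and histone H3 K1-20 acetylation, with β-actin reprobe as control.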

[21] = target: T4, Histone deacetylase (Homo sapiens); experiment: Inhibition of HDAC in human RKO cells assessed as induction of histone H3 serine 10 phosphorylation at 1 to 10 uM after 24 hrs by Western blotting; format: cell-based; summary of the method: as §3
Histone deacetylase 1 [22] = target: T1, Histone deacetylase 1; experiment: Inhibition of recombinant HDAC1 expressed in HEK293 cells using variable substrate concentration by Lineweaver-Burke plot; format: cell-based; summary of the method: as §2
[23] = target: T4, Histone deacetylase (Homo sapiens); experiment: Inhibition of HDAC in human HeLa cells assessed as induction of histone H3 hyperacetylation at 50 uM after 24 hrs by Western blotting; format: cell-based
Summary of the method: (§4)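 HeLa cells were treated with compound at 5 and 50 µM for 24 h, then lysed in Tris pH 8 RIPA-type buffer. Equal protein amounts were separated by SDS-PAGE and blotted to PVDF. Blots were probed for acetylated histone H3 K1-20 and p21waf1, then reprobed for β-actin as loading control.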

[24] = target: T4, Histone deacetylase (Homo sapiens); experiment: Inhibition of HDAC in human HeLa cells assessed as induction of p21waf1 at 50 uM after 24 hrs by Western blotting; format: cell-based; summary of the method: as §4

T1 sequence (Q13547 whole entry): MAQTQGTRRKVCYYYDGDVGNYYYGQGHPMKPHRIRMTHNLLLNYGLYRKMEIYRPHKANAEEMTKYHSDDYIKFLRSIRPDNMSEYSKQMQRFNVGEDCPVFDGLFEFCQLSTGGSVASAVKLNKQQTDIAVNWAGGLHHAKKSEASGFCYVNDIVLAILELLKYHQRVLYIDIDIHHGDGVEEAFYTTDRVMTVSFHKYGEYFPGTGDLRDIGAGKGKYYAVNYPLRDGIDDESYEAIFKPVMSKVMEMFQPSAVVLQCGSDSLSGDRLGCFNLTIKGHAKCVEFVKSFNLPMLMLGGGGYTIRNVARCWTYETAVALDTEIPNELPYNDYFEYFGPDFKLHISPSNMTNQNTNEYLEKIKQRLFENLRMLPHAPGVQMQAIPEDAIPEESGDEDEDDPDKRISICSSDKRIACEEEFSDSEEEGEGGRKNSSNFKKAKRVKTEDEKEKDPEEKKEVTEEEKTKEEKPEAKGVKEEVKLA

Row | IC50 (Histone deacetylase [2]) | IC50 (Histone deacetylase 1 [3]) | IC50 [4] | IC50 (Histone deacetylase [6]) | SMILES | IC50 (HeLa [5]) | also measured
1 | 79 nM | – | 1450 nM | – | CCSC(=S)SCC(=O)c1ccc(C(=O)Nc2ccc(Cl)cc2)cc1 | – | inhibition at 50 µM (HeLa [1]): 0%; inhibition (Histone deacetylase 1 [13]): 1%
2 | 120 nM | 1220 nM | 65 nM | 964 nM | CCSC(=S)SCC(=O)c1cccc(NC(=O)c2ccccc2)c1 | 8230 nM | Ki [15]: 110 nM; Activity [16]: Active
3 | 375 nM | 6990 nM | 1250 nM | 81200 nM | CCSC(=S)SCC(=O)c1ccc(C)cc1 | – | Activity (RKO [18]): Active; Activity (RKO [17]): Active; EC50 (Histone deacetylase [7]): 4800 nM; Activity (RKO [19]): Active
4 | 386 nM | 536 nM | 90 nM | 26200 nM | CCOC(=S)SCC(=O)c1ccc(NC(C)=O)cc1 | 3610 nM | Activity [20]: Active; Activity [21]: Active; Activity (RKO [17]): Active; EC50 (Histone deacetylase [7]): 2900 nM
5 | 40 nM | 18800 nM | 606 nM | 1190 nM | CCSC(=S)SCC(=O)c1ccc(NC(=O)Nc2ccccc2)cc1 | 20200 nM | –
6 | 83 nM | 831 nM | 43 nM | 1180 nM | CCSC(=S)SCC(=O)c1ccc(-c2ccc(N)cn2)s1 | 452 nM | –
7 | 63 nM | 31600 nM | 245 nM | 423 nM | CCSC(=S)SCC(=O)c1ccc(C(=O)Nc2ccccc2)s1 | 50000 nM | –

Second part, the molecule before the results:

Row | SMILES | IC50 (Histone deacetylase [2]) | IC50 (Histone deacetylase 1 [3]) | IC50 [4] | IC50 (Histone deacetylase [6]) | IC50 (HeLa [5]) | also measured
8 | CCSC(=S)SCC(=O)c1cccc(S(=O)(=O)N(C)c2ccc(OC)cc2)c1 | 110 nM | 5330 nM | 2040 nM | – | – | inhibition at 50 µM (HeLa [1]): 43%
9 | CCSC(=S)SCC(=O)c1ccc(CC(=O)Nc2ccc(OC)cc2)s1 | 10 nM | 251 nM | 116 nM | 7530 nM | 6610 nM | EC50 (Histone deacetylase [7]): 760 nM
10 | CCSC(=S)OCC(=O)c1ccc(OC)cc1 | – | – | – | – | 2990 nM | inhibition [8]: 16%; inhibition [9]: 28%; inhibition [10]: 16%; inhibition (Histone deacetylase 1 [11]): 6%
11 | CCNC(=S)NCC(=O)c1ccc(OC)cc1 | – | – | – | – | 5810 nM | inhibition [12]: -6%
12 | CCSC(=S)NCC(=O)c1ccc(OC)cc1 | – | – | – | – | – | inhibition [8]: -8%; inhibition at 50 µM (HeLa [1]): 26%; inhibition [10]: -3%
13 | COc1ccc(C(=O)CSC(=S)N2CCOCC2)cc1 | – | – | – | – | – | inhibition [8]: -2%; inhibition [14]: 0%; inhibition [10]: 2%; inhibition (Histone deacetylase 1 [11]): 0%
14 | CCSC(=S)SCC(=O)c1ccc(-c2ccc(CNc3cnc4ccccc4c3)cn2)s1 | 8 nM | 555 nM | 438 nM | 683 nM | 2700 nM | Activity (RKO [17]): Active; EC50 (Histone deacetylase [7]): 4800 nM
15 | CCSC(=S)SCC(=O)c1ccc(CC(=O)NCc2ccccc2)s1 | 38 nM | 762 nM | 250 nM | 9840 nM | 710 nM | Activity [20]: Active; Activity [21]: Active; EC50 (Histone deacetylase [7]): 2400 nM
16 | CCSC(=S)SCC(=O)c1ccc(CC(=O)NCCOc2ccccc2)s1 | 18 nM | 385 nM | 204 nM | 624 nM | 5780 nM | Ki (Histone deacetylase 1 [22]): 460 nM
17 | CCSC(=S)SCC(=O)c1ccn(S(=O)(=O)c2ccccc2)c1 | – | – | – | – | – | Ki [15]: 140 nM
18 | CCSC(=S)SCC(=O)c1cccc(S(=O)(=O)Nc2ccc3c(c2)OCO3)c1 | 14 nM | 501 nM | 431 nM | 1860 nM | 9180 nM | Activity [23]: Active; Activity [24]: Active
19 | CCSC(=S)SCC(=O)c1cccc(S(=O)(=O)Nc2ccc(OC)cc2)c1 | 15 nM | 530 nM | 519 nM | 2770 nM | 5170 nM | –
